Tests used:
[1] = tested on: Tyr369-377-specific CD8^+ T cell clones; assay: IFNγ secretion assay; type: cell-based, human; conditions: 1/1 ratio with pulsed T2 cells, 24 h co-culture, ELISA, duplicates
Procedure, shortened: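 Tyrosinase-specific CD8+ T cell clones came from HLA-A2 tetramer sorting and limiting dilution. They were grown in RPMI with 8% pooled human serum and 150 IU/ml IL-2 at 37°C, 5% CO2. Clones were co-cultured 1:1 for 24 h with T2 cells pulsed with serial dilutions of native or oxidized peptide, in duplicate. IFNγ was measured by ELISA against an exponential standard curve.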

[2] = HPLC oxidation profiling of the YMD peptide using hydrogen peroxide; type: physicochemical
Procedure, shortened: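 Synthetic test peptide (~155 μM in LC-MS water) oxidized with varying hydrogen peroxide levels for 30 min at 4°C. For time courses, similar peptide level in 0.1% formic acid/2% acetonitrile with hydrogen peroxide in excess (120 mM), treated as constant for pseudo-first-order fitting. Forms resolved by RP-HPLC, fractions verified by offline MS/MS; triplicate points.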

[3] = tested on: Tyr369-377-specific CD8^+ T cell clones; assay: Standard 4-h 51Chromium release assay, peptide-pulsed T2 cells; type: cell-based, human; conditions: EC50 = peptide concentration giving 50% maximal killing; across YMD-specific CD8^+ T cell clones
[4] = tested on: MAGE-A10-specific CD8^+ T cell clones; assay: as above; type: cell-based, human; conditions: n = 3 MAGE-A10-specific CD8^+ T cells; no titration of the antigenic peptides
HLA-A∗02:01 = HLA-A∗02:01 (Homo sapiens, UniProt P04439, D140Y/D185E/D98H/E176V/E277Q/G131W/G231S/I119V/I121R/I166T/I218V/L300P/L318F/N151K/N90K/P208A/P217A/Q86G/Q94H/R138H/R169H/T345S); conditions: refolded complex, ELISA

Substance	IFNγ released compared with native [1]	EC50 compared with the native peptide [3]	further results
M2SO: Met2 sulfoxide of the YMD peptide	no significant differences	–	–
YMDGTMSQV [N]	–	–	time for 50% of the peptide to oxidize ([2]; 120 mM hydrogen peroxide, 4°C, pseudo-first-order kinetics, RP-HPLC UV 275 nm): ~20 min; fraction of the total found as complete oxidized to sulfone forms ([2]; 3 M hydrogen peroxide, after 10 days, RP-HPLC peak quantification): ~66%; transformation of the peptide to sulfoxide forms ([2]; hydrogen peroxide 600 mM or higher, 30 min, 4°C, RP-HPLC UV 275 nm): almost complete transformation
M6SO: Met6 sulfoxide of the YMD peptide	released more IFNγ	significant lower values	–
MAGE-A10_OX: oxidized form of MAGE-A10 254-262 peptide (GLYDGMEHL; not fully specified; oxidized Met (the underlined M of GLYDGMEHL; sulfoxide or sulfone not stated))	–	–	EC50 compared with the native peptide [4]: slightly increased
YM2SODGTM6SOSQV [M2SOM6SO]	released more IFNγ	significant lower values	stability of the HLA-A∗02:01-peptide complex at t0 compared with HLA-A∗02:01-N (HLA-A∗02:01): more stable at t0
